Laboratory results: article PMC10438863 (Journal of Enzyme Inhibition and Medicinal Chemistry, 2023)

Assays:
[1] = system: K562 cell line; assay: CCK-8 antiproliferative assay, K562; type: cell-based; details: for inhibition at 0.1 µM / inhibition at 1 µM / IC50: Homo sapiens, K562, 72 h; for inhibition at 0.1 µM / inhibition at 1 µM: read-out: Inhibition rate (%); for IC50: read-out: IC50 (µM) K562; for fold decrease in antiproliferative activities of K562 cell lines: relative to 12d
In short: (§1)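 Cells were grown in RPMI-1640 with 10% FBS at 37 °C in 5% CO2. About 3.5 × 10^3 cells/well were seeded, grown 24 h, then given test compound at several concentrations for 72 h in triplicate wells. CCK-8 was added for 2–3 h and OD read at 450 nm to give inhibition rate or IC50. K562 screen: mean of ≥2 independent experiments. Five-line panel: mean ± SD of three.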

[2] = system: Hela; assay: CCK-8 antiproliferative assay, Hela; type: cell-based; details: Homo sapiens, HeLa, 72 h, read-out: IC50 (µM) Hela
In short: as §1

[3] = system: H22; assay: CCK-8 antiproliferative assay, H22; type: cell-based, mouse; details: Mus musculus, H22, 72 h, read-out: IC50 (µM) H22
In short: as §1

[4] = system: A549; assay: CCK-8 antiproliferative assay, A549; type: cell-based; details: Homo sapiens, A549, 72 h, read-out: IC50 (µM) A549
In short: as §1

[5] = system: normal cell line HFL-1; assay: CCK-8 assay, normal cell line HFL-1; type: cell-based; details: Homo sapiens, HFL1, 72 h, read-out: IC50 (µM) HFL-1
In short: as §1

Row | IC50 [2] [µM] | IC50 [4] [µM] | IC50 [1] [µM] | Structure (SMILES) | inhibition at 0.1 µM [1] [%] | inhibition at 1 µM [1] [%] | IC50 [3] [µM] | IC50 [5] [µM] | fold decrease in antiproliferative activities of K562 cell lines [1]
1 |  |  |  | COc1cc2c(c(OC)c1OC)CC(Cc1cccc3[nH]ccc13)C2 (centres unmarked) [Compound 12s, 4-((4,5,6-trimethoxy-2,3-dihydro-1H-inden-2-yl)methyl)-1H-indole] | 9.67 | 67.1 |  |  | 
2 |  |  |  | COc1cc2c(c(OC)c1OC)CC(Cc1ccc(O)cc1)C2 (centres unmarked) [Compound 12m, 4-((4,5,6-trimethoxy-2,3-dihydro-1H-inden-2-yl)methyl)phenol] | 2.9 | 16.4 |  |  | 
3 |  |  |  | COc1ccc(CC2Cc3cc(OC)c(OC)c(OC)c3C2)cc1 (centres unmarked) [Compound 12a, 4,5,6-trimethoxy-2–(4-methoxybenzyl)-2,3-dihydro-1H-indene] | 5.71 | 72.4 |  |  | 
4 |  |  |  | COc1cc2c(c(OC)c1OC)CC(Cc1ccc3cc[nH]c3c1)C2 (centres unmarked) [Compound 12u, 6-((4,5,6-trimethoxy-2,3-dihydro-1H-inden-2-yl)methyl)-1H-indole] | 10.8 | 83.9 |  |  | 
5 |  |  |  | COc1cc2c(c(OC)c1OC)CC(Cc1ccc(N)c(C)c1)C2 (centres unmarked) [Compound 12h, 2-methyl-4-((4,5,6-trimethoxy-2,3-dihydro-1H-inden-2-yl)methyl)aniline] | 2.25 | 79.8 |  |  | 
6 | 3.41 ± 0.186 | 2.95 ± 0.154 | 0.774 ± 0.051 | COc1ccc(CC2Cc3cc(OC)c(OC)c(OC)c3C2=O)cc1O (centres unmarked) [Compound 15d, 2–(3-hydroxy-4-methoxybenzyl)-5,6,7-trimethoxy-2,3-dihydro-1H-inden-1-one] | 39 | 63 | 1.13 ± 0.058 | 6.96 ± 0.843 | 
7 | 3.17 ± 0.108 | 2.01 ± 0.117 | 0.425 ± 0.027 | COc1ccc(CC2Cc3cc(O)c(OC)cc3C2)cc1O (centres unmarked) [Compound 15b, 2–(3-hydroxy-4-methoxybenzyl)-6-methoxy-2,3-dihydro-1H-inden-5-ol] | 31.4 | 89.2 | 0.575 ± 0.041 | 11.3 ± 1.4 | ~15 fold
8 |  |  |  | COc1cc2c(c(OC)c1OC)CC(Cc1ccc(N)cc1)C2 (centres unmarked) [Compound 12n, 4-((4,5,6-trimethoxy-2,3-dihydro-1H-inden-2-yl)methyl)aniline] | 5.81 | 78.8 |  |  | 
9 |  |  |  | COc1cc(CC2Cc3cc(OC)c(OC)c(OC)c3C2)cc(OC)c1OC (centres unmarked) [Compound 12c, 4,5,6-trimethoxy-2–(3,4,5-trimethoxybenzyl)-2,3-dihydro-1H-indene] | 6.96 | 9.48 |  |  | 
10 |  |  |  | COc1cc2c(c(OC)c1OC)CC(Cc1ccc(N(C)C)cc1)C2 (centres unmarked) [Compound 12o, N,N-dimethyl-4-((4,5,6-trimethoxy-2,3-dihydro-1H-inden-2-yl)methyl)aniline] | 5.65 | 6.97 |  |  | 
11 |  |  |  | COc1ccc(CC2Cc3cc(OC)c(OC)c(OC)c3C2)cn1 (centres unmarked) [Compound 12k, 2-methoxy-5-((4,5,6-trimethoxy-2,3-dihydro-1H-inden-2-yl)methyl)pyridine] | 4.12 | 13.9 |  |  | 
12 | 0.309 ± 0.032 | 0.341 ± 0.064 | 0.1 ± 0.007 | COc1ccc(CC2Cc3c(cc(OC)c(OC)c3OC)O2)cc1O (centres unmarked) [Compound 15c, 2-methoxy-5-((4,5,6-trimethoxy-2,3-dihydrobenzofuran-2-yl)methyl)phenol] | 52.1 | 87.5 | 0.114 ± 0.023 | 3.58 ± 0.548 | 
13 | 0.136 ± 0.011 | 0.212 ± 0.013 | 0.068 ± 0.006 | COc1ccc(CC2Cc3cc(OC)c(OC)c(OC)c3C2)cc1N (centres unmarked) [Compound 12j, 2-methoxy-5-((4,5,6-trimethoxy-2,3-dihydro-1H-inden-2-yl)methyl)aniline] | 68.7 | 86.6 | 0.093 ± 0.005 | 0.59 ± 0.062 | 
14 | 0.284 ± 0.014 | 0.277 ± 0.029 | 0.176 ± 0.024 | COc1cc2c(c(OC)c1OC)CC(Cc1ccc3[nH]ccc3c1)C2 (centres unmarked) [Compound 12t, 5-((4,5,6-trimethoxy-2,3-dihydro-1H-inden-2-yl)methyl)-1H-indole] | 50.4 | 88.6 | 0.254 ± 0.02 | 0.552 ± 0.075 | 
15 |  |  |  | COc1cc2c(c(OC)c1OC)CC(Cc1ccc(C(F)(F)F)cc1)C2 (centres unmarked) [Compound 12p, 4,5,6-trimethoxy-2–(4-(trifluoromethyl)benzyl)-2,3-dihydro-1H-indene] | 12.6 | 15.4 |  |  | 
16 |  |  |  | COc1cc2c(c(OC)c1OC)CC(Cc1ccc3ccn(C)c3c1)C2 (centres unmarked) [Compound 12x, 1-methyl-6-((4,5,6-trimethoxy-2,3-dihydro-1H-inden-2-yl)methyl)-1H-indole] | 12.5 | 74.9 |  |  | 
17 | 0.317 ± 0.027 | 0.753 ± 0.04 | 0.192 ± 0.013 | COc1ccc(CC2Cc3cc(OC)c(OC)cc3C2)cc1O [Compound 15a, 5-((5,6-dimethoxy-2,3-dihydro-1H-inden-2-yl)methyl)-2-methoxyphenol] | 45.6 | 81.5 | 0.307 ± 0.015 | 5 ± 0.306 | about 7 fold
18 |  |  |  | COc1cc2c(c(OC)c1OC)CC(Cc1ccccc1)C2 (centres unmarked) [Compound 12l, 2-benzyl-4,5,6-trimethoxy-2,3-dihydro-1H-indene] | 1.03 | 7.29 |  |  | 
19 |  |  |  | COc1cc2c(c(OC)c1OC)CC(Cc1ccc3c(ccn3C)c1)C2 (centres unmarked) [Compound 12w, 1-methyl-5-((4,5,6-trimethoxy-2,3-dihydro-1H-inden-2-yl)methyl)-1H-indole] | 10 | 85.8 |  |  | 
20 |  |  |  | COc1cc2c(c(OC)c1OC)CC(Cc1cccc3c1ccn3C)C2 (centres unmarked) [Compound 12v, 1-methyl-4-((4,5,6-trimethoxy-2,3-dihydro-1H-inden-2-yl)methyl)-1H-indole] | 5.02 | 28.5 |  |  | 
21 | 0.183 ± 0.009 | 0.22 ± 0.015 | 0.079 ± 0.009 | COc1cc2c(c(OC)c1OC)CC(Cc1ccc3c(c1)CCO3)C2 (centres unmarked) [Compound 12q, 5-((4,5,6-trimethoxy-2,3-dihydro-1H-inden-2-yl)methyl)-2,3-dihydrobenzofuran] | 83.6 | 91.9 | 0.104 ± 0.004 | 0.398 ± 0.023 | 
22 |  |  |  | COc1ccc(CC2Cc3cc(OC)c(OC)c(OC)c3C2)cc1OC (centres unmarked) [Compound 12b, 2–(3,4-dimethoxybenzyl)-4,5,6-trimethoxy-2,3-dihydro-1H-indene] | 5.8 | 15.2 |  |  | 
23 |  |  |  | COc1ccc(CC2Cc3cc(OC)c(OC)c(OC)c3C2)cc1F (centres unmarked) [Compound 12e, 2–(3-fluoro-4-methoxybenzyl)-4,5,6-trimethoxy-2,3-dihydro-1H-indene] | 10.2 | 67 |  |  | 
24 |  |  |  | COc1cc2c(c(OC)c1OC)CC(Cc1ccc(C)c(F)c1)C2 (centres unmarked) [Compound 12f, 2–(3-fluoro-4-methylbenzyl)-4,5,6-trimethoxy-2,3-dihydro-1H-indene] | 6.65 | 72 |  |  | 
25 |  |  |  | COc1cc2c(c(OC)c1OC)CC(Cc1ccc(C)c(C)c1)C2 (centres unmarked) [Compound 12i, 2–(3,4-dimethylbenzyl)-4,5,6-trimethoxy-2,3-dihydro-1H-indene] | 3 | 66 |  |  | 
26 |  |  |  | COc1cc2c(c(OC)c1OC)CC(Cc1ccc(F)c(F)c1)C2 (centres unmarked) [Compound 12g, 2–(3,4-difluorobenzyl)-4,5,6-trimethoxy-2,3-dihydro-1H-indene] | 4.71 | 7.74 |  |  | 
